This is an account of results in ChEMBL document CHEMBL1140384, “Synthesis and structure-activity relationships of suramin-derived P2Y11 receptor antagonists with nanomolar potency” (J Med Chem, 2005).

The target of assay [1] is T1, P2Y purinoceptor 2 (Homo sapiens, UniProt P41231). Kind of assay: Percent inhibition of agonist-induced calcium mobilization at P2Y purinoceptor 2 recombinantly expressed in human HEK293 cells at 100 uM dose. The format is functional, cell-based. The conditions noted are these: in the assay text read “native in” for “recombinantly expressed in”. In short, it runs like this: (§1)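 Single 100 µM antagonist dose, preincubated 30 min at 37 °C, in a Ca2+ fluorescence assay (Oregon Green 488 BAPTA-1/AM). Agonists: 31.6 nM 2-MeSADP for native P2Y1 and 3.16 µM UTP for native P2Y2, both in HEK293 cells; 1 µM ATPγS for recombinant P2Y11 in 1321N1 cells. Response expressed as % of agonist control; mean ± SEM, n ≥ 3.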
T1 sequence (P41231 whole entry): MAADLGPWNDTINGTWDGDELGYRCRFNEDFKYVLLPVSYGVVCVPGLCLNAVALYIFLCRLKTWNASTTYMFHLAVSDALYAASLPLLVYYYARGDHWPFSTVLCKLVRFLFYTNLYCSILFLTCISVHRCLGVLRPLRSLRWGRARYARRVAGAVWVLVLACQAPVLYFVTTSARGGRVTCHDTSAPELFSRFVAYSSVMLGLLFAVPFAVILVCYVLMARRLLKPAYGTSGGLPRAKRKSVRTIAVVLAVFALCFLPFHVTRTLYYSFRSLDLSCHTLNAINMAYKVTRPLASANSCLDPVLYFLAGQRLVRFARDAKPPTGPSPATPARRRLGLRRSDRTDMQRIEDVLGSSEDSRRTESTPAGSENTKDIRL
(Calcium flux is commonly read through the fluorescence of an indicator in the cells.)

Assay [2] has as its target T2, P2Y purinoceptor 11 (Homo sapiens, UniProt Q96G91).
T2 sequence (Q96G91 whole entry): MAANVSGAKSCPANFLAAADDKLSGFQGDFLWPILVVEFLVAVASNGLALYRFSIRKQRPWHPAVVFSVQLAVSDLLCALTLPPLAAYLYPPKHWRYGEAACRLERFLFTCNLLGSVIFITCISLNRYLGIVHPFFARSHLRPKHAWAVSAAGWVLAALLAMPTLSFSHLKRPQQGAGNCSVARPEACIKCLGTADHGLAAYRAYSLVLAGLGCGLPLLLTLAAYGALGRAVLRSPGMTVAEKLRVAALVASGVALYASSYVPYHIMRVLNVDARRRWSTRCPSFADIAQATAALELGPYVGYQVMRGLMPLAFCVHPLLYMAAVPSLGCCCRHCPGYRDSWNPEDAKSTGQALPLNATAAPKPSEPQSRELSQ
Kind of assay: Inhibitory concentration against P2Y purinoceptor 11 expressed in 1321N1 astrocytoma cells; n=7. The format is cell-based. The method, boiled down: (§2)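 Human P2Y11 stably expressed in 1321N1 astrocytoma cells (G418 selection), loaded with Oregon Green 488 BAPTA-1/AM (3 µM, 60 min, 25 °C) in Krebs-HEPES. Compound preincubated 30 min at 37 °C before injection of 1 µM ATPγS. Ca2+ fluorescence read at ex 485/em 520 nm for 30 s. IC50 from concentration-inhibition curves; independent experiments each run in triplicate.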

In assay [3] the target is T3, P2X purinoceptor 3 (Homo sapiens, UniProt P56373).
T3 sequence (P56373 whole entry): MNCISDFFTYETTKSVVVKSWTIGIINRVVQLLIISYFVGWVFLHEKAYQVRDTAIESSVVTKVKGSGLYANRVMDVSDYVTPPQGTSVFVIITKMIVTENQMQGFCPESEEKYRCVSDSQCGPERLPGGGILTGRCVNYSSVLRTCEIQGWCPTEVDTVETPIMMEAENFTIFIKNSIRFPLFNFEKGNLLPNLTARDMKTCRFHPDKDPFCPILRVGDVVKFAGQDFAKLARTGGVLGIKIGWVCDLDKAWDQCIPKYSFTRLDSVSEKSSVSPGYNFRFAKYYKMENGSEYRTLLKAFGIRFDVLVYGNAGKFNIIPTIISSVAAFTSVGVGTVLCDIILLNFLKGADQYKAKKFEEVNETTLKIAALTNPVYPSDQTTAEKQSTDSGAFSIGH
Kind of assay: Inhibitory concentration against human P2X purinoceptor 3 expressed in Xenopus laevis oocytes. The format is functional, cell-based, Oocyte. The method, boiled down:
(§3)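 Two-electrode voltage clamp on Xenopus laevis oocytes expressing recombinant rat or human P2X subtypes, recording receptor-mediated currents. IC50 values came from nonlinear least-squares Hill fits to pooled concentration-inhibition data; mean ± SEM from at least three experiments.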

The target of assay [4] is T4, P2X purinoceptor 2 (Rattus norvegicus, UniProt P49653).
T4 sequence (P49653 whole entry): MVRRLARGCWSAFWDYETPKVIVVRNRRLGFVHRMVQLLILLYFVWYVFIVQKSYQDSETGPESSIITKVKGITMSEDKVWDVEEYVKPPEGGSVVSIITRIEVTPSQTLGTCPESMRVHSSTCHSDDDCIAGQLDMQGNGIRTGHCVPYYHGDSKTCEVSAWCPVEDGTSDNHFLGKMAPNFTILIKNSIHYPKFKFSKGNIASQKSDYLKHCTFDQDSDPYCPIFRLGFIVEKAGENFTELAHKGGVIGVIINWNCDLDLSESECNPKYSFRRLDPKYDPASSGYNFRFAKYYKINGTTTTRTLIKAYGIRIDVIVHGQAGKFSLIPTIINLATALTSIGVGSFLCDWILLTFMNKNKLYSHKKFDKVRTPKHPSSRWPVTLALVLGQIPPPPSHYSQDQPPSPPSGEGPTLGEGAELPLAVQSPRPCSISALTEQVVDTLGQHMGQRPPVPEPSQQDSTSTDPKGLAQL
Kind of assay: Inhibitory concentration against rat P2X purinoceptor 2 expressed in Xenopus laevis oocytes. The format is functional, cell-based, Oocyte. In short, it runs like this: as §3

Assay [5] addresses P2Y purinoceptor 1 (Homo sapiens, UniProt P47900). Nature of the assay: Percent inhibition of agonist-induced calcium mobilization at P2Y purinoceptor 1 recombinantly expressed in human HEK293 cells at 100 uM dose. The following applies: in the assay text read “native in” for “recombinantly expressed in”. The format is functional, cell-based. The method, boiled down: as §1
Assay [6] deals with T5, P2Y purinoceptor 11 (Homo sapiens) (UniProt Q96G91).
T5 sequence (whole entry): T2 sequence (Q96G91 whole entry)
Kind of assay: Percent inhibition of agonist-induced calcium mobilization at P2Y purinoceptor 11 recombinantly expressed in human 1321N1 astrocytoma cells at 100 uM dose.

Assay [7] concerns the target T1, P2Y purinoceptor 2. Kind of assay: Inhibitory concentration against P2Y2 receptor expressed in 1321N1 astrocytoma Cells; (n=3).
The target of assay [8] is P2X purinoceptor 4 (Rattus norvegicus) (UniProt P51577). Kind of assay: Inhibitory concentration against rat P2X purinoceptor 4 expressed in Xenopus laevis oocytes.
Assay [9] addresses T2, P2Y purinoceptor 11. Nature of the assay: Inhibitory concentration against P2Y11 receptor expressed in 1321N1 astrocytoma Cells; (n=7). In short, it runs like this:
as §2

For assay [10], the target named is T6, P2X purinoceptor 4 (Rattus norvegicus, UniProt P51577).
T6 sequence (P51577 whole entry): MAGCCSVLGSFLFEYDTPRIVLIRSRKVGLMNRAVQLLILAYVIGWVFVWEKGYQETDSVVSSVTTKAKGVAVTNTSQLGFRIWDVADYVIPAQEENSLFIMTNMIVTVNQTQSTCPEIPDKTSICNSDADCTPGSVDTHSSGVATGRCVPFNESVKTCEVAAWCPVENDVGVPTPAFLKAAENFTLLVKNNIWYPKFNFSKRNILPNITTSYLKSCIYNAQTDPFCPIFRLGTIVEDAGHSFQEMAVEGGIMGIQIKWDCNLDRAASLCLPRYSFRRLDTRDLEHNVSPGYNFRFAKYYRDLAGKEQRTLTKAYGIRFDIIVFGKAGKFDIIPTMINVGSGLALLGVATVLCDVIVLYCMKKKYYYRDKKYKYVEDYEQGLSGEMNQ
Kind of assay: Inhibitory concentration against rat P2X purinoceptor 4 expressed in Xenopus laevis oocytes. Format: functional, cell-based, Oocyte. In short, it runs like this: as §3

Assay [11] concerns the target P2X purinoceptor 1 (Rattus norvegicus, UniProt P47824). Nature of the assay: Inhibitory concentration against rat P2X purinoceptor 1 expressed in Xenopus laevis oocytes. The format is functional, cell-based, Oocyte. The method, boiled down:
as §3

Where only a bound is given, the exact number is not on record here.

P2X purinoceptor 1, sequence (P47824 whole entry, looked up): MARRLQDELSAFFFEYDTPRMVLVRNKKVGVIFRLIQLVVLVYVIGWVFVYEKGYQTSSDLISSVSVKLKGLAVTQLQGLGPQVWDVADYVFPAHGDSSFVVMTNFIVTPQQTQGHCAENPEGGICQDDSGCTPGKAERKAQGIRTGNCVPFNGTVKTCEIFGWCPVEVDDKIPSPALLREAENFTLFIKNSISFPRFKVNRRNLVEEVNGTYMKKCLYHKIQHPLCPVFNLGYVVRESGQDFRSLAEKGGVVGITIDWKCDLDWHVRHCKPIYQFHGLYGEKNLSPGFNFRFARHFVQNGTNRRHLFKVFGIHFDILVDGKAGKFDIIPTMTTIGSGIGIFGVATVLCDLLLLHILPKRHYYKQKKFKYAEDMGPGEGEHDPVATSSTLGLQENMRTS
P2Y purinoceptor 1, sequence (P47900 whole entry): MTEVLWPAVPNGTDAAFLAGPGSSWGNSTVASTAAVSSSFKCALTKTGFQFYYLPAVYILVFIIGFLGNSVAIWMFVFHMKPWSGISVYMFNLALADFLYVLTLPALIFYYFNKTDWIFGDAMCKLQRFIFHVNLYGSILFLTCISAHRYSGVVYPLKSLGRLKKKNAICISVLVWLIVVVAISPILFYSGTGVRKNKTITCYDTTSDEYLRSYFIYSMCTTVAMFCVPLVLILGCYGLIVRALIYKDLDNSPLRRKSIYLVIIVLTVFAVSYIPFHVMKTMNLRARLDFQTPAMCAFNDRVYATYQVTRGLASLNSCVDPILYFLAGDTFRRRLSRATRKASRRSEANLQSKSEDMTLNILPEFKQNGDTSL

The inhibition is the relative decrease from the control value, in per cent. One may read the Ki as the dissociation constant of the complex between target and ligand, obtained from inhibition or displacement. High values mean lower affinity, low ones higher affinity. In general, IC50 refers to the concentration that gives 50% inhibition. Read a low IC50 as greater potency. Consider `O=C(Nc1cccc(C(=O)Nc2cc(C(=O)Nc3ccc(S(=O)(=O)O)c4cc(S(=O)(=O)O)cc(S(=O)(=O)O)c34)ccc2F)c1)Nc1cccc(C(=O)Nc2cc(C(=O)Nc3ccc(S(=O)(=O)O)c4cc(S(=O)(=O)O)cc(S(=O)(=O)O)c34)ccc2F)c1`, for which the figures for the inhibition in assay [1], in assay [5] and in [6] were 42.8%, 63.3% and 96.6%, respectively. Besides, the Ki in [2] is 44.7 nM. Also, the IC50 in assay [3] was 355 nM; in [4] it was 138 nM; in [7], 170000 nM; in assay [8], above 1000 nM; in assay [9], 457 nM; in [10], above 1000 nM. It took 81.3 nM to reach half-maximal inhibition in assay [11] (IC50).
